For experiment [1], the system named is Jurkat. The experiment is described as follows: Induction of apoptosis in human Jurkat cells at 5 uM by annexin V/propidium iodide assay. Type of experiment: functional, cell-based. The gist of the method: (§1)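 Jurkat cells at 2 × 10^5 cells/mL exposed to compounds, with DMSO control. Exposure was 5 μM for 36 h, 1 μM for 12–60 h, or 48 h across a range of doses. Cells stained with Annexin-V-FITC/propidium iodide in HHB with CaCl2 for 20 min at 37 °C. Flow cytometry gives % Annexin-V-positive cells; four replicates, experiment repeated twice.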

Another experiment has as its system HeLa. The experiment is described as follows: Antiproliferative activity against human HeLa cells assessed as cell viability after 48 hrs by MTT assay. Type of experiment: functional. In short, it runs like this: (§2)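 Cells plated at 2 × 10^4 cells/mL and allowed to adhere for 24 h, then exposed to compounds for 48 h. MTT reagent (5 mg/mL stock) added for 2 h, formazan dissolved in DMSO, OD read at 490 nm.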
In general terms: Formazan colour is commonly taken as a measure of viable cells.

In another experiment the test system is MCF7. In words: Antiproliferative activity against human MCF7 cells assessed as cell viability after 48 hrs by MTT assay. The conditions noted are these: MCF7, 48 h. Type of experiment: functional. In short, it runs like this: as §2
The species entered for experiment [2] is Bos taurus. The experiment is described as follows: Inhibition of bovine tubulin polymerization at 25 uM. In short, it runs like this: (§3)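 Purified bovine tubulin incubated at 37 °C in buffer with 10% glycerol and 1 mM GTP, each agent in a separate run against a 0.05% DMSO control. Polymerization followed kinetically by fluorescence increase on a plate reader.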

Experiment [3] deals with Jurkat. The experiment is described as follows: Cell cycle arrest in human Jurkat cells assessed as accumulation at S phase at 1 uM after 24 hrs by flow cytometry. It counts as functional. In short, it runs like this: (§4)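 Cells stained with Vybrant DyeCycle Orange in HHB (1 μL dye per mL) for 30 min at 37 °C in the dark, then analysed by flow cytometry. % relative DNA content ± SD, two independent experiments each in triplicate.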

Experiment [4] relates to Jurkat. The experiment is described as follows: Cell cycle arrest in human Jurkat cells assessed as accumulation at G0/G1 phase at 1 uM after 24 hrs by flow cytometry. It counts as functional. The gist of the method:
as §4

Experiment [5] concerns Jurkat. The experiment is described as follows: Induction of apoptosis in human Jurkat cells assessed as oligonucleosomal DNA fragments at 1.5 uM after 36 hrs by DNA laddering assay. Type of experiment: functional, cell-based. In short, it runs like this:
(§5)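 About 1 × 10^6 Jurkat cells treated for 36 h. Cells lysed in Tris-HCl pH 8/EDTA/0.5% SDS/proteinase K at 55 °C for 60 min, then RNase at 55 °C for 60 min. Cleared lysate run on a 1.5% agarose gel with ethidium bromide at 80 V for about 1 h and viewed under UV.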

Experiment [6] has as its system Jurkat. The experiment is described as follows: Induction of apoptosis in human Jurkat cells assessed as morphological changes after 2 hrs by light microscopy. It counts as functional, cell-based. In short, it runs like this: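 Jurkat cells exposed to compound at 1 μM for 2 h, with 0.1% DMSO as control. Finger-like extensions and shriveling scored by light microscopy.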

Experiment [7] concerns Jurkat. The experiment is described as follows: Cell cycle arrest in human Jurkat cells assessed as accumulation at G2/M phase at 1 uM after 24 hrs by flow cytometry. Type of experiment: functional. The gist of the method:
as §4
(In flow cytometry, cells or beads pass a laser one at a time.)

In experiment [8] the test system is Jurkat. In words: Induction of apoptosis in human Jurkat cells assessed as oligonucleosomal DNA fragments at 0.4 uM after 36 hrs by DNA laddering assay. It counts as functional, cell-based. In short, it runs like this: as §5
The species named for experiment [9] is Bos taurus. In words: Induction of bovine tubulin polymerization at 3 uM relative to control. In short, it runs like this:
as §3

Experiment [10] relates to Jurkat. In words: Induction of apoptosis in human Jurkat cells at 100 nM by annexin V/propidium iodide assay.
Experiment [11] has as its system Jurkat. The experiment is described as follows: Induction of apoptosis in human Jurkat cells by annexin V/propidium iodide assay. The conditions noted are these: TDE = time-dependent effect. It counts as functional, cell-based. The gist of the method: as §1

The values below come from ChEMBL document CHEMBL1144746, “Structural simplification of bioactive natural products with multicomponent synthesis. 2. antiproliferative and antitubulin activities of pyrano[3,2-c]pyridones and pyrano[3,2-c]quinolones” (2008).

For orientation: GI50 means the concentration at which growth is held to half of that of the control.

Calls of active or inactive are those of the source. The rule behind the calls is not given here.

Turning to `Cc1cc2c(c(=O)n1C)C(c1cccc(Br)c1)C(C#N)=C(N)O2` (stereo not given), the result in the experiment with Jurkat [1] was Active. For the same molecule, in the experiment with HeLa, the GI50 worked out at 6500 nM.
For `Cc1cc2c(c(=O)o1)C(c1cccc(Br)c1)C(C#N)=C(N)O2` (stereo not given), the GI50 in the experiment with HeLa is more than 100000 nM.
For the molecule `Cn1c(=O)c2c(c3ccccc31)OC(N)=C(C#N)C2c1cccnc1` (stereo not given), the concentration for 50% growth inhibition (GI50) in the experiment with MCF7 is more than 50000 nM; in the experiment on HeLa, 2000 nM.
As for `Cn1c(=O)c2c(c3ccccc31)OC(N)=C(C#N)C2c1ccco1` (stereo not given), the concentration for 50% growth inhibition (GI50) stood at 35000 nM in the experiment on MCF7 and 22000 nM in the experiment with HeLa.
For `COc1cc(C2C(C#N)=C(N)Oc3c2c(=O)n(C)c2ccccc32)cc([N+](=O)[O-])c1O` (stereo not given), in that order: 710 nM and 630 nM.
With `COc1cc(C2C(C#N)=C(N)Oc3cc(C)n(C)c(=O)c32)cc(Br)c1O` (stereo not given), the outcome in the experiment on Jurkat [1] was Active. In the experiment with HeLa, the GI50 worked out at 2700 nM.
Regarding `Cn1c(=O)c2c(c3ccccc31)OC(N)=C(C#N)C2c1c(Cl)cccc1Cl` (stereo not given), the GI50 was 36000 nM in the experiment on MCF7 and more than 50000 nM in the experiment on HeLa.
For `Cn1c(=O)c2c(c3ccccc31)OC(N)=C(C#N)C2c1ccccc1[N+](=O)[O-]` (stereo not given), in that order: 3500 nM and 5000 nM.
For `Cn1c(=O)c2c(c3ccccc31)OC(N)=C(C#N)C2c1cccc(F)c1` (stereo not given), in that order: 1000 nM and 300 nM.
For `Cn1c(=O)c2c(c3ccccc31)OC(N)=C(C#N)C2c1ccccc1` (stereo not given), in that order: 3380 nM and 390 nM.
In the case of `Cc1cc2c(c(=O)n1C)C(c1ccc(Cl)c(Cl)c1)C(C#N)=C(N)O2` (stereo not given), the result in the experiment on Jurkat [1] was inactive. For the same molecule, the GI50 with HeLa was found to be 18300 nM.
Consider `COc1cc(C2C(C#N)=C(N)Oc3c2c(=O)n(C)c2ccccc32)ccc1O` (stereo not given), for which the concentration for 50% growth inhibition (GI50) in the experiment with MCF7 came out at 500 nM; in the experiment on HeLa, 630 nM.
In the case of `COc1cc([C@@H]2c3cc4c(cc3[C@H](O)[C@H]3COC(=O)[C@H]23)OCO4)cc(OC)c1OC`, in the experiment listed under Bos taurus [2], the result was Active.
In the case of `Cn1c(=O)c2c(c3ccccc31)OC(N)=C(C#N)C2c1cccc(Cl)c1Cl` (stereo not given), the results for the GI50 in the experiment on MCF7 and with HeLa were more than 50000 nM and 1800 nM, respectively.
For `Cn1c(=O)c2c(c3ccccc31)OC(N)=C(C#N)C2c1ccncc1` (stereo not given), in that order: 32000 nM and more than 50000 nM.
For `Cn1c(=O)c2c(c3ccccc31)OC(N)=C(C#N)C2c1cccc(Cl)c1` (stereo not given), in that order: 2200 nM and 150 nM.
For `Cn1c(=O)c2c(c3ccccc31)OC(N)=C(C#N)C2c1cncc(Br)c1` (stereo not given), in that order: 15 nM and 13 nM.
Turning to `Cn1c(=O)c2c(c3ccccc31)OC(N)=C(C#N)C2c1ccc(F)c(Br)c1` (stereo not given), the concentration for 50% growth inhibition (GI50) in the experiment with MCF7 was 810 nM; in the experiment on HeLa, 270 nM.
For `COc1ccc(C2C(C#N)=C(N)Oc3c2c(=O)n(C)c2ccccc32)cc1O` (stereo not given), in that order: more than 50000 nM and more than 50000 nM.
For `Cn1c(=O)c2c(c3ccccc31)OC(N)=C(C#N)C2c1ccc(Cl)c(Cl)c1` (stereo not given), in that order: 2500 nM and 300 nM.
Turning to `Cc1cc2c(c(=O)n1C)C(c1ccc(N(C)C)c(Br)c1)C(C#N)=C(N)O2` (stereo not given), the result with Jurkat [1] was Active. Further, the GI50 in the experiment on HeLa stood at 330 nM.
With `COc1cc(C2C(C#N)=C(N)Oc3c2c(=O)n(C)c2ccccc32)cc(Br)c1OC(C)=O` (stereo not given), the GI50 was found to be 25 nM with MCF7 and 180 nM in the experiment with HeLa.
Regarding `Cc1cc2c(c(=O)n1C)C(c1ccc(F)c(Br)c1)C(C#N)=C(N)O2` (stereo not given), in the experiment with Jurkat [1], the outcome was Active. Besides, the GI50 in the experiment with HeLa is 6400 nM.
`Cn1c(=O)c2c(c3ccccc31)OC(N)=C(C#N)C2c1cc(Br)cc(Br)c1` (stereo not given): the GI50 in the experiment with MCF7 was 75 nM; in the experiment with HeLa it was 77 nM.
For `COc1ccc(C2C(C#N)=C(N)Oc3c2c(=O)n(C)c2ccccc32)cc1Br` (stereo not given), in that order: 500 nM and 410 nM.
For `Cn1c(=O)c2c(c3ccccc31)OC(N)=C(C#N)C2c1cc(Br)c(O)c(Br)c1` (stereo not given), the GI50 in the experiment on MCF7 was 430 nM; with HeLa, 270 nM.
Consider `Cc1ccc(C2C(C#N)=C(N)Oc3c2c(=O)n(C)c2ccccc32)o1` (stereo not given), for which the values for the GI50 in the experiment on MCF7 and with HeLa were 5100 nM and 3900 nM, respectively.
Consider `COc1cc(C2C(C#N)=C(N)Oc3cc(C)n(C)c(=O)c32)cc(Br)c1OC` (stereo not given), for which the outcome with Jurkat [1] was Active. For the same molecule, in the experiment on HeLa, the GI50 came out at 580 nM.
Consider `COc1cc(C2C(C#N)=C(N)Oc3c2c(=O)n(C)c2ccccc32)cc(Br)c1OC` (stereo not given), for which the Activity in the experiment on Jurkat [3] is listed as 28%; in the experiment with Jurkat [4], 20%; in the experiment on Jurkat [7], 49%. Further, the outcome in the experiment on Jurkat [5], in the experiment with Jurkat [6] and in the experiment filed under Bos taurus [2] was Active. Also, the results for the concentration for 50% growth inhibition (GI50) with MCF7 and in the experiment on HeLa were 380 nM and 14 nM, respectively.
Turning to `Cn1c(=O)c2c(c3ccccc31)OC(N)=C(C#N)C2c1cccc([N+](=O)[O-])c1` (stereo not given), the GI50 in the experiment on MCF7 came out at 1100 nM; in the experiment on HeLa, 320 nM.
As for `CC(=O)O[C@H]1C(=O)[C@@]2(C)[C@H]([C@H](OC(=O)c3ccccc3)[C@]3(O)C[C@H](OC(=O)[C@H](O)[C@@H](NC(=O)c4ccccc4)c4ccccc4)C(C)=C1C3(C)C)[C@]1(OC(C)=O)CO[C@@H]1C[C@@H]2O`, the outcome in the experiment with Jurkat [8] and in the experiment listed under Bos taurus [9] was Active.
As to `Cn1c(=O)c2c(c3ccccc31)OC(N)=C(C#N)C2c1cccc(Br)c1` (stereo not given), the concentration for 50% growth inhibition (GI50) in the experiment on MCF7 was 3 nM; in the experiment with HeLa it was 740 nM.
Regarding `CCOc1c(Br)cc(C2C(C#N)=C(N)Oc3cc(C)n(C)c(=O)c32)cc1OC` (stereo not given), the result in the experiment on Jurkat [1] was Active. For the same molecule, the GI50 with HeLa amounted to 1100 nM.
For `Cc1cc2c(c(=O)n1C)C(c1ccc(C(C)C)cc1)C(C#N)=C(N)O2` (stereo not given), in that order: “inactive” and more than 100000 nM.
Take `COc1cc(C2C(C#N)=C(N)Oc3cc(C)n(C)c(=O)c32)cc(OC)c1OC` (stereo not given): the GI50 in the experiment with HeLa amounted to 43300 nM.
Regarding `Cc1cc2c(c(=O)n1C)C(c1cccc([N+](=O)[O-])c1)C(C#N)=C(N)O2` (stereo not given), the GI50 with HeLa came out at 35000 nM.
Regarding `COc1cc(C2C(C#N)=C(N)Oc3c2c(=O)n(C)c2ccccc32)cc(Br)c1O` (stereo not given), the Activity in the experiment with Jurkat [3] is 22%; with Jurkat [4], 27%; in the experiment with Jurkat [7] it was 47%; in the experiment on Jurkat [11] it was “tde”. For the same molecule, the result in the experiment with Jurkat [10], in the experiment with Jurkat [5], with Jurkat [6] and in the experiment listed under Bos taurus [2] was Active. Besides, the GI50 was 390 nM in the experiment with MCF7 and 47 nM with HeLa.
On to `COc1cc(C2C(C#N)=C(N)Oc3cc(C)n(C)c(=O)c32)cc(Br)c1OC(C)=O` (stereo not given), for which the outcome with Jurkat [1] was Active. Further, in the experiment on HeLa, the GI50 turned out to be 3500 nM.
In the case of `COc1cc(C2C(C#N)=C(N)Oc3c2c(=O)n(C)c2ccccc32)cc(OC)c1OC` (stereo not given), the GI50 came to 1000 nM in the experiment with MCF7 and 240 nM in the experiment with HeLa.
Turning to `COc1ccc(CCn2c(C)cc3c(c2=O)C(c2cc(OC)c(OC)c(OC)c2)C(C#N)=C(N)O3)cc1OC` (stereo not given), the result in the experiment with Jurkat [1] was inactive. The GI50 with HeLa came to 22700 nM.
